{"source": "paper PMC9111543", "about": "(International Journal for Parasitology: Drugs and Drug …, 2022)", "test": "Cytotoxicity assay on MRC-5 fibroblasts", "type": "cell-based", "conditions": "human, MRC-5SV2 cells", "outline": "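MRC-5SV2 cells grown in MEM with L-glutamine, NaHCO3 and 5% hiFBS, seeded at 15,000 cells/well. Four-fold dilutions of test compound were added, with a highest in-test concentration of 64 μM. Cells were exposed for 72 h at 37 °C and 5% CO2, then incubated with resazurin for 4 h and read by fluorescence. CC50 was calculated from ≥2 independent experiments in duplicate.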", "data": [{"smiles": "CC[n+]1c(-c2ccccc2)c2cc(N/N=N/c3cccc(C(=N)N)c3)ccc2c2ccc(N)cc21", "note": "[isometamidium]", "values": [{"measurement": "CC50 at 72 h", "result": 22.7, "unit": "µM"}]}]}
